Measured values gathered from unrelated publications.
Each line is one published result; the experiments were not run side by side.

Structure (SMILES)	test system	conditions	quantity	value
COc1ccc([C@@H]2Sc3ccccc3N(CCN(C)C)C(=O)[C@@H]2OC(C)=O)cc1	Sprague-Dawley rat, hepatocytes	2 µM, 4 h, pH 7.4	fraction unbound	0.89
O=C1CC[C@H](N2Cc3cc(N4CCN(CC5CCN(c6ccc([C@@H]7c8ccc(O)cc8CC[C@@H]7c7ccccc7)cc6)CC5)CC4)ccc3C2=O)C(=O)N1	female Sprague-Dawley rat, plasma	oral, 20 mg/kg, fed	MRT(0-inf)	12 h
NS(=O)(=O)OC[C@@H]1C[C@@H](n2ccc3c(N[C@H]4CCc5ccccc54)ncnc32)C[C@@H]1O	human, plasma	intravenous, 25 mg/m², patients	Tmax	1.04 h
N#C[C@@]12C[C@@H]1[C@@H](n1cnc3c(N[C@@H](C4CCC4)C4CC4)nc(I)nc31)[C@H](O)[C@@H]2O	male Wistar rat, plasma	oral, 1 mg/kg	MRT(0-t)	1.59 h
C[C@H]1[C@@H](O)O[C@@H]2O[C@@]3(C)CC[C@H]4[C@H](C)CC[C@@H]1[C@@]24OO3	Sprague-Dawley rat, plasma	oral, 10 mg/kg	MRT(0-t)	2.93 h
COc1ccc([C@@H](O)c2cc(-c3ncnc4cc(N5CCOCC5)ccc34)c(F)cc2Cl)nn1	human, plasma	oral, 200 mg, single dose, patients	Tmax	2.02 h
Cn1cc(Nc2nc(N)nc(-c3cccc(-n4ccc5cc(C6CC6)cc(F)c5c4=O)c3CO)n2)cn1	human, plasma	oral, 300 mg, single dose, fasted, suspension	Tmax	2.52 h
CN1CC[C@@H](c2c(O)cc(O)c3c(=O)cc(-c4ccc(C(F)(F)F)cc4Cl)oc23)[C@@H]1CO	human, plasma	oral, 100 mg, patients	Tmax	3.9 h
O=C1c2ccncc2C(=O)c2c1[nH]c1ccccc21	rat, plasma	intravenous, 1 mg/kg, single dose	MRT	2.4 h
CC(C)NCC(O)COc1cccc2ccccc12 (stereo not shown)	Sprague-Dawley rat, hepatocytes	2 µM, 4 h, pH 7.4	fraction unbound	0.88
